Reference: ChEMBL document CHEMBL1828596, “Synthesis of methoxy- and bromo-substituted indirubins and their activities on apoptosis induction in human neuroblastoma cells” (Bioorg Med Chem Lett, 2011)
Calls of active or inactive are those of the source. No cut-off for these calls is given here.

Tests used:
[1] = test system: NB39; assay: Cytotoxicity against human NB39 cells assessed as cell viability after 48 hrs by MTT assay; format: functional, cell-based
Summary of the method: (§1)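 MTT viability assay in neuroblastoma lines (IMR-32, SK-N-SH, NB-39) and normal cells (NHDF, HUVEC). Cells were exposed to the indicated concentrations of compound or DMSO vehicle for 48 h. Survival is expressed relative to the vehicle control as mean ± SEM, n = 3.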

[2] = test system: HUVEC; assay: Cytotoxicity against human HUVEC cells assessed as cell viability after 48 hrs by MTT assay; format: cell-based; summary of the method: as §1
[3] = test system: NHDF; assay: Cytotoxicity against human NHDF cells assessed as cell viability after 48 hrs by MTT assay; format: cell-based; summary of the method: as §1
[4] = test system: SK-N-SH; assay: Cytotoxicity against human SK-N-SH cells assessed as cell viability after 48 hrs by MTT assay; format: functional, cell-based; summary of the method: as §1
[5] = test system: IMR-32; assay: Cytotoxicity against human IMR32 cells assessed as cell viability after 48 hrs by MTT assay; format: functional, cell-based; summary of the method: as §1
[6] = test system: HUVEC; assay: (§2) Cytotoxicity against human HUVEC cells assessed as cell viability up to 40 uM after 48 hrs by MTT assay; format: cell-based; details: huvec, 48 h; summary of the method: as §1
[7] = test system: NB39; assay: Cytotoxicity against human NB39 cells assessed as cell viability up to 40 uM after 48 hrs by MTT assay; format: functional, cell-based; summary of the method: as §1
[8] = test system: NHDF; assay: (§3) Cytotoxicity against human NHDF cells assessed as cell viability up to 40 uM after 48 hrs by MTT assay; format: cell-based; details: nhdf, 48 h; summary of the method: as §1
[9] = test system: IMR-32; assay: Cytotoxicity against human IMR32 cells assessed as cell viability up to 40 uM after 48 hrs by MTT assay; format: functional, cell-based; summary of the method: as §1
[10] = test system: SK-N-SH; assay: Cytotoxicity against human SK-N-SH cells assessed as cell viability up to 40 uM after 48 hrs by MTT assay; format: functional, cell-based; summary of the method: as §1
[11] = as §2; format: cell-based; details: HUVEC cells, read-out: Activity; summary of the method: as §1
[12] = as §3; format: cell-based; details: NHDF cells, read-out: Activity; summary of the method: as §1
[13] = Cytotoxicity against human NB39 cells assessed as cell survival at 100 uM; format: functional; details: read-out: Activity; summary of the method: as §1
[14] = test system: IMR-32; assay: Induction of apoptosis human IMR32 cells assessed as increase in late apoptotic cells at 100 uM after 48 hrs using annexin V-propidium iodide staining by flow cytometry; format: functional, cell-based
Summary of the method: (§4)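 IMR-32 cells were treated with compound at 100 μM or DMSO vehicle for 48 h; untreated cells served as the normal group. Cells were double-stained with Annexin V-Alexa Fluor 488 and propidium iodide and analysed by flow cytometry. Early apoptosis was read as Annexin+/PI− and late apoptosis as Annexin+/PI+. Groups were compared with one-way ANOVA and Bonferroni post hoc test versus vehicle.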

[15] = test system: SK-N-SH; assay: Cytotoxicity against human SK-N-SH cells assessed as cell survival at 100 uM; format: functional; details: read-out: Activity; summary of the method: as §1
[16] = test system: IMR-32; assay: Cytotoxicity against human IMR32 cells assessed as cell survival at 100 uM; format: functional; details: read-out: Activity; summary of the method: as §1
[17] = test system: IMR-32; assay: Induction of apoptosis in human IMR32 cells assessed as appearance of fragmented nuclei at 1 x 10^-6 to 1 x 10^-4 M after 24 hrs using Hoechst 33342 staining by fluorescent microscopic analysis; format: functional, cell-based
Summary of the method: (§5)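 IMR-32 cells were exposed to compound (1 × 10⁻⁶–1 × 10⁻⁴ M) or cisplatin (1 × 10⁻⁴ M) for 24 h, then stained with Hoechst 33342. Phase-contrast and fluorescence microscopy were used to assess nuclear morphology (shrinkage, chromatin condensation, fragmented nuclei).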

[18] = test system: IMR-32; assay: Induction of apoptosis human IMR32 cells assessed as increase in early apoptotic cells at 100 uM after 48 hrs using annexin V-propidium iodide staining by flow cytometry; format: functional, cell-based; summary of the method: as §4
[19] = test system: IMR-32; assay: Induction of apoptosis in human IMR32 cells assessed as chromatin condensation at 1 x 10^-6 to 1 x 10^-4 M after 24 hrs using Hoechst 33342 staining by fluorescent microscopic analysis; format: functional, cell-based; summary of the method: as §5
[20] = Cytotoxicity against human NHDF cells assessed as cell survival at 100 uM; format: cell-based; details: read-out: Activity; summary of the method: as §1
[21] = Cytotoxicity against human HUVEC cells assessed as cell survival at 100 uM; format: cell-based; details: read-out: Activity; summary of the method: as §1
[22] = test system: IMR-32; assay: Induction of apoptosis in human IMR32 cells assessed as cellular shrinkage at 1 x 10^-6 to 1 x 10^-4 M after 24 hrs using Hoechst 33342 staining by fluorescent microscopic analysis; format: functional, cell-based; summary of the method: as §5

| Compound | Activity [1] | Activity [2] | Activity [3] | Activity [4] | Activity [5] | also measured |
| --- | --- | --- | --- | --- | --- | --- |
| O=C1C(c2c(O)[nH]c3ccccc23)=Nc2cc(Br)ccc21 | inactive | Non-toxic | Non-toxic | inactive | inactive | – |
| O=Nc1c(-c2c(O)[nH]c3ccccc23)[nH]c2ccccc12 [INDIRUBIN-3-MONOXIME] | Active | Non-toxic | – | Active | Active | – |
| COc1cccc2c1NC(=O)/C2=C1\Nc2ccccc2C1=O | – | – | – | – | – | Activity [6]: Non-toxic; Activity [7]: inactive; Activity [8]: Non-toxic; Activity [9]: inactive; Activity [10]: inactive |
| O=C1C(c2c(O)[nH]c3ccc(Br)cc23)=Nc2ccccc21 | inactive | Non-toxic | Non-toxic | inactive | inactive | – |
| O=C1C(c2c(O)[nH]c3c(Br)cccc23)=Nc2ccccc21 | inactive | Non-toxic | Non-toxic | inactive | inactive | – |
| COc1ccc2c(c1)NC(=O)/C2=C1\Nc2ccccc2\C1=N/O | Active | Non-toxic | Non-toxic | Active | Active | – |
| CCc1ccc2c(c1)C(=O)/C(=C1/C(=O)Nc3ccccc31)N2 | – | – | – | – | – | Activity [6]: Non-toxic; Activity [7]: inactive; Activity [8]: Non-toxic; Activity [9]: inactive; Activity [10]: inactive |
| O=C1C(c2c(O)[nH]c3ccccc23)=Nc2ccc(Br)cc21 | inactive | Non-toxic | Non-toxic | inactive | inactive | – |
| Cc1ccc2c(c1)C(=O)C(c1c(O)[nH]c3ccccc13)=N2 | – | – | – | – | – | Activity [6]: Non-toxic; Activity [7]: inactive; Activity [8]: Non-toxic; Activity [9]: inactive; Activity [10]: inactive |
| COc1cccc2c1NC(=O)/C2=C1\Nc2ccccc2\C1=N/O | Active | – | – | Active | Active | – |
| COc1ccc2c(c1)N/C(=C1\C(=O)Nc3ccccc31)C2=O | Active | – | – | Active | Active | viability at 48 h [11]: 60%; viability at 48 h [12]: 82% |
| O=C1Nc2ccccc2/C1=C1/Nc2ccccc2C1=O [INDIRUBIN] | – | – | – | – | – | Activity [6]: Non-toxic; Activity [7]: inactive; Activity [8]: Non-toxic; Activity [9]: inactive; Activity [10]: inactive |
| COc1ccc2c(c1)NC(=O)/C2=C1\Nc2ccccc2C1=O | – | – | – | – | – | Activity [6]: Non-toxic; Activity [7]: inactive; Activity [8]: Non-toxic; Activity [9]: inactive; Activity [10]: inactive |
| O=C1Nc2cc(Br)ccc2/C1=C1/Nc2ccccc2/C1=N\O | Active | – | – | Active | Active | – |
| COc1ccc2[nH]c(O)c(C3=Nc4ccccc4C3=O)c2c1 | Active | Toxic | Toxic | Active | Active | – |
| O=C1C(c2c(O)[nH]c3cc(Br)ccc23)=Nc2ccccc21 | inactive | Non-toxic | Non-toxic | inactive | inactive | – |
| COc1ccc2c(c1)C(=O)C(c1c(O)[nH]c3ccccc13)=N2 | Active | Non-toxic | Non-toxic | Active | Active | viability at 100 µM [13]: 10%; Activity [14]: Active; viability at 100 µM [15]: 10%; viability at 100 µM [16]: 10%; Activity [17]: Active; Activity [18]: Active; Activity [19]: Active; viability at 100 µM [20]: 80%; viability at 100 µM [21]: 40%; Activity [22]: Active |
| COc1ccc2c(c1)/C(=C1/Nc3ccccc3/C1=N\O)C(=O)N2 | Active | – | – | Active | Active | – |
| COc1ccc2c(c1)C(=N\O)/C(=C1/C(=O)Nc3ccccc31)N2 | inactive | Non-toxic | Non-toxic | inactive | inactive | – |
